Laboratory results as given in the array DNA melting data of Ke et al. (doi:10.1101/2024.01.08.574731).

How the values were obtained:
[1] = melting temperature; fluorescence melt of hairpins on a sequencing array, two-state fit, raised by 9.35 °C to match UV melts; details: sodium 0.088 M
Outline: (§1)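 Library hairpins on a sequenced MiSeq flow cell carried annealed Cy3 and quencher oligos, and their Cy3 fluorescence was imaged in 50 mM Na-HEPES pH 8.0 with 25 mM NaCl, in 2.5 °C steps up to 60 °C. Signals were normalised to Cy3 before quenching and to control constructs. Melting temperature and folding enthalpy were obtained from bootstrapped two-state fits, combined by inverse-variance weighting across four replicates, and the fitted temperatures were then raised by 9.35 °C to match UV melts.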

[2] = folding enthalpy; higher = less favourable; fluorescence melt of hairpins on a sequencing array, two-state fit; details: sodium 0.088 M
Outline: as §1

## GATCGTTCAACGATC ((((((...))))))
[1]
  Tm: 55.5 °C
[2]
  folding enthalpy: -42 kcal/mol

## GATCGTTCAGACGATC ((((((....))))))
[1]
  Tm: 55.6 °C
[2]
  folding enthalpy: -38.9 kcal/mol

## GATCGTTCCGACGATC ((((((....))))))
[1]
  Tm: 56.1 °C
[2]
  folding enthalpy: -40.9 kcal/mol

## GATCGTTCTAACGATC ((((((....))))))
[1]
  Tm: 57.3 °C
[2]
  folding enthalpy: -39.7 kcal/mol

## GATCGTTCTGACGATC ((((((....))))))
[1]
  Tm: 55.5 °C
[2]
  folding enthalpy: -44.4 kcal/mol

## GATCGTTCTTACGATC ((((((....))))))
[1]
  Tm: 56.3 °C
[2]
  folding enthalpy: -40.6 kcal/mol

## GATCGTTGTGACGATC ((((((....))))))
[1]
  Tm: 60.2 °C
[2]
  folding enthalpy: -41 kcal/mol

## GATCGTTTACACGATC ((((((....))))))
[1]
  Tm: 53.8 °C
[2]
  folding enthalpy: -45.4 kcal/mol

## GATCGTTTATACGATC ((((((....))))))
[1]
  Tm: 57.5 °C
[2]
  folding enthalpy: -38.7 kcal/mol

## GATCGTTTGTACGATC ((((((....))))))
[1]
  Tm: 56 °C
[2]
  folding enthalpy: -37.3 kcal/mol

## GATCGTTTTCACGATC ((((((....))))))
[1]
  Tm: 55.4 °C
[2]
  folding enthalpy: -45.2 kcal/mol

## GATCTAAAACTAGATC ((((((....))))))
[1]
  Tm: 31.1 °C
[2]
  folding enthalpy: -21.1 kcal/mol

## GATCTAAAGTTAGATC ((((((....))))))
[1]
  Tm: 36.7 °C
[2]
  folding enthalpy: -26.1 kcal/mol

## GATCTAAATCTAGATC ((((((....))))))
[1]
  Tm: 35.4 °C
[2]
  folding enthalpy: -25.2 kcal/mol

## GATCTAAATGTAGATC ((((((....))))))
[1]
  Tm: 36.7 °C
[2]
  folding enthalpy: -26.8 kcal/mol

## GATCTAACACTAGATC ((((((....))))))
[1]
  Tm: 36.9 °C
[2]
  folding enthalpy: -24.6 kcal/mol

## GATCTAACGATAGATC ((((((....))))))
[1]
  Tm: 34.1 °C
[2]
  folding enthalpy: -29.4 kcal/mol

## GATCTAACGTTAGATC ((((((....))))))
[1]
  Tm: 48.3 °C
[2]
  folding enthalpy: -47 kcal/mol

## GATCTAACTTTAGATC ((((((....))))))
[1]
  Tm: 43.2 °C
[2]
  folding enthalpy: -29.9 kcal/mol

## GATCTAAGCATAGATC ((((((....))))))
[1]
  Tm: 40.3 °C
[2]
  folding enthalpy: -32.2 kcal/mol

## GATCTAAGCTAGATC ((((((...))))))
[1]
  Tm: 39.5 °C
[2]
  folding enthalpy: -21.5 kcal/mol

## GATCTAAGCTTAGATC ((((((....))))))
[1]
  Tm: 47.5 °C
[2]
  folding enthalpy: -53.5 kcal/mol

## GATCTAAGGCTAGATC ((((((....))))))
[1]
  Tm: 38.8 °C
[2]
  folding enthalpy: -25.3 kcal/mol

## GATCTAAGTTAGATC ((((((...))))))
[1]
  Tm: 37.3 °C
[2]
  folding enthalpy: -29.9 kcal/mol

## GATCTAATACTAGATC ((((((....))))))
[1]
  Tm: 37.4 °C
[2]
  folding enthalpy: -30.1 kcal/mol

## GATCTAATCATAGATC ((((((....))))))
[1]
  Tm: 38.6 °C
[2]
  folding enthalpy: -34.8 kcal/mol

## GATCTAATTATAGATC ((((((....))))))
[1]
  Tm: 37.9 °C
[2]
  folding enthalpy: -29 kcal/mol

## GATCTACACATAGATC ((((((....))))))
[1]
  Tm: 43.2 °C
[2]
  folding enthalpy: -44.3 kcal/mol

## GATCTACCAGTAGATC ((((((....))))))
[1]
  Tm: 48.9 °C
[2]
  folding enthalpy: -32.6 kcal/mol

## GATCTACCGATAGATC ((((((....))))))
[1]
  Tm: 37.8 °C
[2]
  folding enthalpy: -35.5 kcal/mol

## GATCTACGGGTAGATC ((((((....))))))
[1]
  Tm: 51.1 °C
[2]
  folding enthalpy: -42.6 kcal/mol

## GATCTACGTGTAGATC ((((((....))))))
[1]
  Tm: 55.2 °C
[2]
  folding enthalpy: -48.5 kcal/mol

## GATCTACTGTAGATC ((((((...))))))
[1]
  Tm: 41.1 °C
[2]
  folding enthalpy: -36.8 kcal/mol

## GATCTACTTCTAGATC ((((((....))))))
[1]
  Tm: 38.7 °C
[2]
  folding enthalpy: -33.5 kcal/mol

## GATCTAGAACTAGATC ((((((....))))))
[1]
  Tm: 44.9 °C
[2]
  folding enthalpy: -34.2 kcal/mol

## GATCTAGAATTAGATC ((((((....))))))
[1]
  Tm: 45.2 °C
[2]
  folding enthalpy: -35 kcal/mol

## GATCTAGACGTAGATC ((((((....))))))
[1]
  Tm: 44.8 °C
[2]
  folding enthalpy: -38.9 kcal/mol

## GATCTAGAGTAGATC ((((((...))))))
[1]
  Tm: 34.8 °C
[2]
  folding enthalpy: -28.1 kcal/mol

## GATCTAGAGTTAGATC ((((((....))))))
[1]
  Tm: 37.7 °C
[2]
  folding enthalpy: -24 kcal/mol

## GATCTAGCACTAGATC ((((((....))))))
[1]
  Tm: 47.1 °C
[2]
  folding enthalpy: -43.9 kcal/mol

## GATCTAGCAGTAGATC ((((((....))))))
[1]
  Tm: 43.2 °C
[2]
  folding enthalpy: -31.2 kcal/mol

## GATCTAGCTATAGATC ((((((....))))))
[1]
  Tm: 47.7 °C
[2]
  folding enthalpy: -40.2 kcal/mol

## GATCTAGGCCTAGATC ((((((....))))))
[1]
  Tm: 52.4 °C
[2]
  folding enthalpy: -56 kcal/mol

## GATCTAGTCATAGATC ((((((....))))))
[1]
  Tm: 50 °C
[2]
  folding enthalpy: -38.4 kcal/mol

## GATCTAGTGATAGATC ((((((....))))))
[1]
  Tm: 45.7 °C
[2]
  folding enthalpy: -34.5 kcal/mol

## GATCTAGTTGTAGATC ((((((....))))))
[1]
  Tm: 41.2 °C
[2]
  folding enthalpy: -28.2 kcal/mol

## GATCTATAAATAGATC ((((((....))))))
[1]
  Tm: 39.9 °C
[2]
  folding enthalpy: -35.4 kcal/mol

## GATCTATAGCTAGATC ((((((....))))))
[1]
  Tm: 36.5 °C
[2]
  folding enthalpy: -28.7 kcal/mol

## GATCTATATTTAGATC ((((((....))))))
[1]
  Tm: 43.1 °C
[2]
  folding enthalpy: -34.6 kcal/mol

## GATCTATCCGTAGATC ((((((....))))))
[1]
  Tm: 43.1 °C
[2]
  folding enthalpy: -30.1 kcal/mol

## GATCTATCGCTAGATC ((((((....))))))
[1]
  Tm: 39.8 °C
[2]
  folding enthalpy: -15 kcal/mol

## GATCTATCGGTAGATC ((((((....))))))
[1]
  Tm: 39.1 °C
[2]
  folding enthalpy: -24.7 kcal/mol

## GATCTATGATAGATC ((((((...))))))
[1]
  Tm: 37.3 °C
[2]
  folding enthalpy: -25.2 kcal/mol

## GATCTATTAATAGATC ((((((....))))))
[1]
  Tm: 45.2 °C
[2]
  folding enthalpy: -37.8 kcal/mol

## GATCTATTATTAGATC ((((((....))))))
[1]
  Tm: 43.2 °C
[2]
  folding enthalpy: -34.1 kcal/mol

## GATCTATTCTTAGATC ((((((....))))))
[1]
  Tm: 44.8 °C
[2]
  folding enthalpy: -40.9 kcal/mol

## GATCTATTGTAGATC ((((((...))))))
[1]
  Tm: 41 °C
[2]
  folding enthalpy: -22.8 kcal/mol

## GATCTATTTGTAGATC ((((((....))))))
[1]
  Tm: 45.2 °C
[2]
  folding enthalpy: -35 kcal/mol

## GATCTCAACCGAGATC ((((((....))))))
[1]
  Tm: 51.9 °C
[2]
  folding enthalpy: -45.1 kcal/mol

## GATCTCACAAGAGATC ((((((....))))))
[1]
  Tm: 53.7 °C
[2]
  folding enthalpy: -38.7 kcal/mol

## GATCTCACCGGAGATC ((((((....))))))
[1]
  Tm: 52.2 °C
[2]
  folding enthalpy: -43.9 kcal/mol

## GATCTCACGGGAGATC ((((((....))))))
[1]
  Tm: 51.7 °C
[2]
  folding enthalpy: -39.3 kcal/mol

## GATCTCACTAGAGATC ((((((....))))))
[1]
  Tm: 54.3 °C
[2]
  folding enthalpy: -40.9 kcal/mol

## GATCTCACTGAGATC ((((((...))))))
[1]
  Tm: 52.1 °C
[2]
  folding enthalpy: -34 kcal/mol

## GATCTCACTGGAGATC ((((((....))))))
[1]
  Tm: 51.3 °C
[2]
  folding enthalpy: -40 kcal/mol

## GATCTCAGACGAGATC ((((((....))))))
[1]
  Tm: 51.2 °C
[2]
  folding enthalpy: -36.9 kcal/mol

## GATCTCAGAGAGATC ((((((...))))))
[1]
  Tm: 55.4 °C
[2]
  folding enthalpy: -36 kcal/mol

## GATCTCAGCCGAGATC ((((((....))))))
[1]
  Tm: 52.6 °C
[2]
  folding enthalpy: -39.6 kcal/mol

## GATCTCAGCGGAGATC ((((((....))))))
[1]
  Tm: 53.7 °C
[2]
  folding enthalpy: -38.3 kcal/mol

## GATCTCAGTAGAGATC ((((((....))))))
[1]
  Tm: 54.1 °C
[2]
  folding enthalpy: -37.4 kcal/mol

## GATCTCAGTCGAGATC ((((((....))))))
[1]
  Tm: 54.1 °C
[2]
  folding enthalpy: -35.1 kcal/mol

## GATCTCAGTGGAGATC ((((((....))))))
[1]
  Tm: 52.6 °C
[2]
  folding enthalpy: -40.9 kcal/mol
